The text below walks through data of PubChem BioAssay.

Calls of active or inactive are those of the source.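 How the source made its calls, unless noted: active means viability loss from added drug above about 55%, and viability with drug at most 40%, in both replicates (limit read from the data, passing the limit was not always enough); inconclusive means both conditions met in only one replicate; inactive means neither replicate meets both conditions.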

The nature of experiment [1]: Her2 expression decrease, cell viability multiplex – SKBR3 breast tumor cells, AlphaScreen, ATP viability, primary screen (AID 461;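 active means Her2 level under about 52% in both replicate screens, with viability over 70% of control, limit read from the data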;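 on Her2 level: lower value means less Her2 protein in the cells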;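 on viability: percent of carrier control wells set as 100% viability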). As to conditions: SKBR3 Her2 protein level, 18-24 h, measured here: SKBR3 viability, ATP luminescence, at 10 µM. For orientation: Bead proximity is the source of the signal in Alpha formats.
Experiment [2] concerns the target Receptor tyrosine-protein kinase erbB-2 (Homo sapiens) (UniProt P04626). The description is as above. The note with it: 18-24 h, at 10 µM, stronger effect = lower value.
Experiment [3] in a line: reduced viability of SK-BR-3 breast cancer cells – cell-based, 24 h, human, pilot screen (AID 572;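 active means viability at or below 10% of carrier control in both of two separate runs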;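 further: compound exposure lasted between 18 and 24 h rather than exactly 24 h; 100% = carrier-treated control wells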). As to conditions: SK-BR-3 viability, CellTiter-Glo luminescence, at 10 µM, stronger effect = lower value. On the technique in general: ATP-based viability assays read luminescence as a measure of living cells.
Experiment [4] is described as follows: HUVEC growth inhibition – cell-based, human, primary screen (AID 575;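 active means viability at or below 30% in both replicate assays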;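 further: 100% = median of untreated cell wells with 0.1% DMSO on each plate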). The note with it: HUVEC proliferation, CellTiter-Glo luminescence, 72 h; at 10 µM; stronger effect = lower value. An outline of the steps: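 Timing: 72 h treatment at 37 °C; material: HUVEC primary cells; technique: CellTiter-Glo luminescence measuring cellular ATP; controls: vehicle and MePR control wells; measure: percent of median DMSO-control luminescence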

The nature of experiment [5]: H69AR cell proliferation blockers – human, duplicate replicates, primary screen (AID 580;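 active means viability at or under a set limit in both replicates, limit being median viability minus 3 SD, cut at about 48% in these data, passing the limit was not always enough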;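 further: 100% = mean luminescence of untreated wells and 0% = no signal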). The note with it: H69AR lung tumor cells viability, ATP luminescence, 72 h; at 10 µM; stronger effect = lower value.
Experiment [6] in a line: MRP1 drug-resistance reversers in H69AR cells – cell-based, doxorubicin co-treatment, pilot screen (AID 601). The note with it: CellTiter-Glo, 72 h, at 10 µM; for differential viability (reversal): stronger effect = higher value.
Experiment [7] is described as follows: yeast transport mutant growth inhibition pilot in 384-well plates, post-Golgi transport modulator project (AID 636; in the data active means inhibition above about 31%). As to conditions: absorbance 615 nm, about 18 h, stronger effect = higher value.
The nature of experiment [8]: growth suppression of yeast trafficking mutant, preliminary HTS, modulators of trafficking downstream of Golgi apparatus project, 1536-format plate, OD 615 nm (AID 637; in the data active means inhibition above about 30%). The note with it: yeast transport mutant growth, absorbance 615 nm, 18 h; stronger effect = higher value.
Setting [9] is: H69AR cells + 2 uM doxorubicin, measured here: viability with 2 uM doxorubicin, stronger effect = lower value.
[10] abbreviates: H69AR cells, compound alone cytotoxicity.

Chain of Receptor tyrosine-protein kinase erbB-2 (Homo sapiens) (P04626 whole entry, looked up): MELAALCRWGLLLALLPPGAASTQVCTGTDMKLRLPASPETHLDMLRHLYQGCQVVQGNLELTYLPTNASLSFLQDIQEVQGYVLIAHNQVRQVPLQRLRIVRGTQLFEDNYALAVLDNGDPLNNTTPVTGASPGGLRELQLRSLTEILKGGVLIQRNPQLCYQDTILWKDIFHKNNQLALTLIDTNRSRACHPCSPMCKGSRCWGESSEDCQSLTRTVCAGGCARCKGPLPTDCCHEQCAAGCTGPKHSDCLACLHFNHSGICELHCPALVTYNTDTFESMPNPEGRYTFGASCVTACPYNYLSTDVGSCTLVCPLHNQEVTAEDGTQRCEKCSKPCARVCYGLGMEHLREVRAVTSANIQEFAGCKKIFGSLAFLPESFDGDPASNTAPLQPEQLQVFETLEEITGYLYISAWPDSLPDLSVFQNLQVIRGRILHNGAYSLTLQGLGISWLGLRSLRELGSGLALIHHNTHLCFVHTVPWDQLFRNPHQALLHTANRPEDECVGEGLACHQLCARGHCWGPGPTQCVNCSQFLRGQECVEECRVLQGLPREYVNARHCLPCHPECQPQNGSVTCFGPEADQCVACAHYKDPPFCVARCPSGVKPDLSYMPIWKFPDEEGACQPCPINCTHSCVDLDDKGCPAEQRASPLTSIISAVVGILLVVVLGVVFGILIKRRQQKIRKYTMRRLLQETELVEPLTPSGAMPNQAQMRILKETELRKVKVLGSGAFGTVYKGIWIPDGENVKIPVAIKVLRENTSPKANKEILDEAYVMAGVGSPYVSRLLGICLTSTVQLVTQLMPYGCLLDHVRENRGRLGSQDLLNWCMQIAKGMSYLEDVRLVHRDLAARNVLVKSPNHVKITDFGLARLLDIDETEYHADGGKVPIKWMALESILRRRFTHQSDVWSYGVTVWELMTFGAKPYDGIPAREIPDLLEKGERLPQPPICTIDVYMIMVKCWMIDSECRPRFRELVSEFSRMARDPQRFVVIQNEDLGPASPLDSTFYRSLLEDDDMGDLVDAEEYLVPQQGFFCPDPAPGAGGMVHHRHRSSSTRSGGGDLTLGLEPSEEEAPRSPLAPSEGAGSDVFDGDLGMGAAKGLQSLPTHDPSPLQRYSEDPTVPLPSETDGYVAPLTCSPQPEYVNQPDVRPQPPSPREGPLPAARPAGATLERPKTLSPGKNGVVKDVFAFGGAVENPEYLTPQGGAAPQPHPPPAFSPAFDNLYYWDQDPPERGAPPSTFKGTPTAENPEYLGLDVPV

Consider `CCCn1c(SCC(=O)N2CCc3ccccc3C2)nc2c1c(=O)n(C)c(=O)n2C`, for which the viability (in general, a read-out of living cells in per cent, often relative to untreated cells) was 78.5% in experiment [1]; 78.5% (inactive) in experiment [3]; 91.2% (inactive) in experiment [4]; 84.9% (inactive) in experiment [5]; 81.9% in experiment [6] (setting [9]); 84.9% in experiment [6] (setting [10]). Besides, the Her2 level in experiment [2] is 128% (inactive). The differential viability (reversal) in experiment [6] (H69AR cells + 2 uM doxorubicin) was 2.96% (inactive). Also, the figures for the inhibition in experiment [7] and in experiment [8] were 0.26% (inactive) and 9% (inactive), respectively.
For `N=c1c(C(=O)NCc2ccc(F)cc2)cc2c(=O)n3ccccc3nc2n1CCCN1CCOCC1`, the viability in experiment [1] is 95%; in experiment [3], 95% (inactive); in experiment [4], 82.8% (inactive); in experiment [5], 76.6% (inactive); in experiment [6] (setting [9]), 85.6%; in experiment [6] (setting [10]), 76.6%. Also, the Her2 level in experiment [2] is 74.5% (inactive). Moreover, in experiment [6] (H69AR cells + 2 uM doxorubicin), the differential viability (reversal) is -8.96% (inactive). Moreover, the inhibition (commonly the change of the read-out against control, counted positive when it falls) is 0.78% (inactive) in experiment [7] and 10.8% (inactive) in experiment [8].
For the molecule `CCOC(=O)C1=C(C)Nc2ncnn2C1c1cc(OC)ccc1OC` (stereo not given), the viability was 92.5% in experiment [1]; 92.5% (inactive) in experiment [3]; 84.6% (inactive) in experiment [4]; 81.8% (inactive) in experiment [5]; 81.3% in experiment [6] (setting [9]); 81.8% in experiment [6] (setting [10]). Moreover, in experiment [2], the Her2 level is 84.5% (inactive). In addition, in experiment [6] (H69AR cells + 2 uM doxorubicin), the differential viability (reversal) is 0.51% (inactive). The results for the inhibition in experiment [7] and in experiment [8] were -6.22% (inactive) and 1.17% (inactive), respectively.
As to `Cc1cccc(Nc2nc(N)nc(CN3CCC(C(N)=O)CC3)n2)c1C`, the viability is 89% in experiment [1]; 89% (inactive) in experiment [3]; 105% (inactive) in experiment [4]; 98.1% (inactive) in experiment [5]; 85.2% in experiment [6] (setting [9]); 98.1% in experiment [6] (setting [10]). The Her2 level in experiment [2] is 89% (inactive). Moreover, the differential viability (reversal) in experiment [6] (H69AR cells + 2 uM doxorubicin) is 12.8% (inactive). Moreover, the inhibition in experiment [7] was -5.58% (inactive); in experiment [8] it was -3.49% (inactive).
Consider `[O-][n+]1c2c(nn1-c1ccccc1Cl)-c1nonc1CC2`, for which the viability is 102% in experiment [1]; 102% (inactive) in experiment [3]; 115% (inactive) in experiment [4]; 105% (inactive) in experiment [5]; 85.5% in experiment [6] (setting [9]); 105% in experiment [6] (setting [10]). Also, the Her2 level in experiment [2] was 85% (inactive). The differential viability (reversal) in experiment [6] (H69AR cells + 2 uM doxorubicin) was 20% (inactive). In addition, the values for the inhibition in experiment [7] and in experiment [8] were -5.54% (inactive) and -0.67% (inactive), respectively.
As to `O=C(CSc1nnc(Cc2cccs2)n1Cc1ccco1)Nc1cccc(Cl)c1`, the viability was 82.5% in experiment [1]; 82.5% (inactive) in experiment [3]; 73.4% (inactive) in experiment [4]; 87% (inactive) in experiment [5]; 95.6% in experiment [6] (setting [9]); 87% in experiment [6] (setting [10]). In experiment [2], the Her2 level is 64% (inactive). For the same molecule, the differential viability (reversal) in experiment [6] (H69AR cells + 2 uM doxorubicin) was -8.62% (inactive). The inhibition was -3.38% (inactive) in experiment [7] and -7.5% (inactive) in experiment [8].
Regarding `O=S(=O)(Cc1ccccc1)N1CCCCCC1`, the viability in experiment [1] is 93%; in experiment [3], 93% (inactive); in experiment [4], 96.1% (inactive); in experiment [5], 101% (inactive); in experiment [6] (setting [9]) it was 98.8%; in experiment [6] (setting [10]), 101%. Moreover, the Her2 level in experiment [2] is 83.5% (inactive). Also, the differential viability (reversal) in experiment [6] (H69AR cells + 2 uM doxorubicin) is 2.14% (inactive). Also, the inhibition is -5.81% (inactive) in experiment [7] and 2.3% (inactive) in experiment [8].
`O=C(NCCCCNC(=O)c1cccnc1)c1cccnc1`: the viability is 95% in experiment [1]; 95% (inactive) in experiment [3]; 94.5% (inactive) in experiment [4]; 105% (inactive) in experiment [5]; 102% in experiment [6] (setting [9]); 105% in experiment [6] (setting [10]). The Her2 level in experiment [2] was 83% (inactive). Also, the differential viability (reversal) in experiment [6] (H69AR cells + 2 uM doxorubicin) is 3.5% (inactive). In addition, the inhibition in experiment [7] is -0.52% (inactive); in experiment [8] it was 34.9% (active).
Turning to `O=C(C(c1ccccc1)c1ccccc1)N1CCN(Cc2ccccn2)CC1`, the viability in experiment [1] was 81%; in experiment [3] it was 81% (inactive); in experiment [4], 84.7% (inactive); in experiment [5], 93.4% (inactive); in experiment [6] (setting [9]), 93.8%; in experiment [6] (setting [10]) it was 93.4%. The Her2 level in experiment [2] was 112% (inactive). Besides, the differential viability (reversal) in experiment [6] (H69AR cells + 2 uM doxorubicin) was -0.39% (inactive). Moreover, the inhibition is -1.03% (inactive) in experiment [7] and -5.83% (inactive) in experiment [8].
With `CCOC(=O)N1CCC(NC(=O)CSCc2nc(-c3cccc(OC)c3)oc2C)CC1`, the viability was 94.5% in experiment [1]; 94.5% (inactive) in experiment [3]; 97.7% (inactive) in experiment [4]; 106% (inactive) in experiment [5]; 103% in experiment [6] (setting [9]); 106% in experiment [6] (setting [10]). Besides, in experiment [2], the Her2 level was 91% (inactive). Moreover, the differential viability (reversal) in experiment [6] (H69AR cells + 2 uM doxorubicin) is 2.79% (inactive). Also, the inhibition in experiment [7] was -2% (inactive); in experiment [8] it was 3.06% (inactive).
Regarding `Cc1ccc(NC(=O)c2cc(S(=O)(=O)N3CCC4(CC3)OCCO4)ccc2F)cc1`, the viability in experiment [1] was 101%; in experiment [3] it was 101% (inactive); in experiment [4], 90.7% (inactive); in experiment [5], 99.3% (inactive); in experiment [6] (setting [9]) it was 96.7%; in experiment [6] (setting [10]) it was 99.3%. Also, in experiment [2], the Her2 level is 143% (inactive). Also, the differential viability (reversal) in experiment [6] (H69AR cells + 2 uM doxorubicin) was 2.58% (inactive). Also, the inhibition in experiment [7] is 1.97% (inactive); in experiment [8], -11% (inactive).
With `CC1=C(C(=O)N2CCCCC2)C2(CCC(C)CC2)OC1=O` (stereo not given), the viability was 90% in experiment [1]; 90% (inactive) in experiment [3]; 109% (inactive) in experiment [4]; 94.2% (inactive) in experiment [5]; 81.3% in experiment [6] (setting [9]); 94.2% in experiment [6] (setting [10]). Moreover, the Her2 level in experiment [2] is 102% (inactive). In addition, the differential viability (reversal) in experiment [6] (H69AR cells + 2 uM doxorubicin) is 12.9% (inactive). The inhibition in experiment [7] is -5.87% (inactive); in experiment [8] it was -3.61% (inactive).
In the case of `CC1=C(n2nnc3ccccc32)C(c2ccccc2)C(C#N)=C(N)O1` (stereo not given), the viability was 72% in experiment [1]; 72% (inactive) in experiment [3]; 82.8% (inactive) in experiment [4]; 83.8% (inactive) in experiment [5]; 81.9% in experiment [6] (setting [9]); 83.8% in experiment [6] (setting [10]). For the same molecule, the Her2 level in experiment [2] is 73% (inactive). Further, the differential viability (reversal) in experiment [6] (H69AR cells + 2 uM doxorubicin) is 1.96% (inactive). Further, the inhibition in experiment [7] is -3.9% (inactive); in experiment [8], -4.1% (inactive).
`COc1cccc(CN(C)CC(=O)NC(=O)NCc2ccco2)c1`: the viability is 106% in experiment [1]; 106% (inactive) in experiment [3]; 92.7% (inactive) in experiment [4]; 84.7% (inactive) in experiment [5]; 79.4% in experiment [6] (setting [9]); 84.7% in experiment [6] (setting [10]). For the same molecule, the Her2 level in experiment [2] was 100% (inactive). The differential viability (reversal) in experiment [6] (H69AR cells + 2 uM doxorubicin) is 5.36% (inactive). Also, the inhibition in experiment [7] is 0.92% (inactive); in experiment [8], 21.4% (inactive).
